These results are taken from ChEMBL document CHEMBL4392864, “Diketopiperazine-Type Alkaloids from a Deep-Sea-Derived Aspergillus puniceus Fungus and Their Effects on Liver X Receptor α” (J Nat Prod, 2019).

Experiment [1] relates to Pyricularia oryzae. Description: Antifungal activity against Pyricularia oryzae HNM 1003 assessed as growth inhibition at 0.6 mM measured after 48 hrs by microbroth dilution method. It is filed as functional. Conditions: HNM 1003, 48 h, read-out: GI. On the technique in general: Broth dilution looks for growth in wells or tubes with falling amounts of substance.
Experiment [2] has as its system Fusarium oxysporum. Description: Antifungal activity against Fusarium oxysporum HNM 1003 assessed as growth inhibition at 0.6 mM measured after 48 hrs by microbroth dilution method. It is filed as functional. To be noted: HNM 1003, 48 h, read-out: GI. In a few lines:
(§1)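 Fungi were grown on PDA plates for 6−8 days at 30 °C, then the mycelia were moved into PD medium and filtered through cotton to give a spore suspension. Each well held PD medium, sample from a 10 mg/mL DMSO stock at about 0.6 mM, and spores (1 × 10^6 CFU). DMSO served as the negative control. OD600 was read at 0 and 48 h at 28 °C and percent growth inhibition calculated.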

The target in experiment [3] is L-lactate dehydrogenase A chain (Homo sapiens) (UniProt P00338). Put plainly: Inhibition of recombinant human LDHA expressed in Escherichia coli […] preincubated for 15 mins followed by substrate addition and measured after 60 mins.
The subject of experiment [4] is Curvularia australiensis. Put plainly: Antifungal activity against Curvularia australiensis BY01 assessed as growth inhibition at 0.6 mM measured after 48 hrs by microbroth dilution method. It is filed as functional. Conditions: BY01, 48 h, read-out: GI. The method in brief: as §1
For experiment [5], the target named is T1, Tyrosine-protein phosphatase non-receptor type 9 (Homo sapiens) (UniProt P43378).
T1 sequence (whole entry): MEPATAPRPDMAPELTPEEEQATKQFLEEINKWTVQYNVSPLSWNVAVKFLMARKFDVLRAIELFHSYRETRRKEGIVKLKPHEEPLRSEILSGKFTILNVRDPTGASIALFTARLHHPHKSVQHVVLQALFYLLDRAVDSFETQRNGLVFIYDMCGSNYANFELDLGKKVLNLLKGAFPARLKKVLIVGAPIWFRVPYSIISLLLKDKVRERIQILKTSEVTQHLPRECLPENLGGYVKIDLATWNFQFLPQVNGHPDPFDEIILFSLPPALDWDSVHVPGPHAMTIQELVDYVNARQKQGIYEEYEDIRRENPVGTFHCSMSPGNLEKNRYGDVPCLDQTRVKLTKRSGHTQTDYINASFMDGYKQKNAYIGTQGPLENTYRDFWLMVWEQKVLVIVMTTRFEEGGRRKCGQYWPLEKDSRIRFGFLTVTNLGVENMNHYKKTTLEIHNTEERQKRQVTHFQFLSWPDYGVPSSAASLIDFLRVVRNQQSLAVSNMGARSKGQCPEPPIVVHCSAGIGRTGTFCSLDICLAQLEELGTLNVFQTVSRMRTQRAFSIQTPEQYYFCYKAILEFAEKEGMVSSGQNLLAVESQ
Description: Inhibition of recombinant human MEG2 expressed in Escherichia coli […] preincubated for 15 mins followed by substrate addition and measured after 60 mins. In a few lines:
(§2)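 Recombinant human phosphatases were expressed in E. coli and purified. Enzyme and compound were preincubated for 15 min at room temperature in pH 6.5 buffer (50 mM HEPES, 100 mM NaCl, 1 mM EDTA, 1 mM DTT). Buffer containing 50 mM pNPP was then added and the mix incubated for 60 min at 37 °C. Product p-nitrophenol was read at 405 nm. Assays were run in triplicate and IC50 derived.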

The target in experiment [6] is T2, Oxysterols receptor LXR-alpha (Homo sapiens, UniProt Q13133).
T2 sequence (Q13133 whole entry): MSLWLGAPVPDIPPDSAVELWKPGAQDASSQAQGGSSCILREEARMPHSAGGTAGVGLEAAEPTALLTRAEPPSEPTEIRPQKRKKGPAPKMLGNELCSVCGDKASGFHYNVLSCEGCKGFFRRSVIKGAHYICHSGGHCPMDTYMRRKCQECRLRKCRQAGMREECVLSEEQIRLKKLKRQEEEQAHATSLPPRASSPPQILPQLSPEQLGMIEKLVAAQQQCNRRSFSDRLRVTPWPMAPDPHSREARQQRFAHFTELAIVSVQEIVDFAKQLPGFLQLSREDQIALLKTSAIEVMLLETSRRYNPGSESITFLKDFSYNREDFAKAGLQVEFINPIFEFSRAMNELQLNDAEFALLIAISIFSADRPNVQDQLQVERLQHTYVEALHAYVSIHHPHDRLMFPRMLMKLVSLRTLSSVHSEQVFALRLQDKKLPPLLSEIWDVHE
Put plainly: Transactivation of recombinant GAL4-fused human LXRalpha LBD (163 to 447 residues) expressed in human L02 cells measured after 24 hrs by luciferase reporter gene assay. Format: cell-based. A general note: A reporter such as luciferase makes a cellular process visible.

Experiment [7] deals with T3, Tyrosine-protein phosphatase non-receptor type 1 (Homo sapiens) (UniProt P18031).
T3 sequence (whole entry): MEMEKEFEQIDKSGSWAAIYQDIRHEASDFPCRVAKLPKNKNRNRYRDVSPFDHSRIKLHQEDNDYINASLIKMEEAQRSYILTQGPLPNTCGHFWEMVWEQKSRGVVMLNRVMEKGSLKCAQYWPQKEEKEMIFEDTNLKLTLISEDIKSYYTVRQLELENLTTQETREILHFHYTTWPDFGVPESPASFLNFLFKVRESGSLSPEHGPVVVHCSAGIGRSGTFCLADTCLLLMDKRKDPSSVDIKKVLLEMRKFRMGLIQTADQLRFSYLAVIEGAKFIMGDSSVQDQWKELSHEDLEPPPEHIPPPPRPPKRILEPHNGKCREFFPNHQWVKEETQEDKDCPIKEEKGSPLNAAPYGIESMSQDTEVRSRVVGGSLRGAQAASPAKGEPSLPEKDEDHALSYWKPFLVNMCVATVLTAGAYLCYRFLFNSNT
Description: Inhibition of recombinant human PTP1B expressed in Escherichia coli […] preincubated for 15 mins followed by substrate addition and measured after 60 mins. The method in brief:
as §2

Experiment [8] addresses Indoleamine 2,3-dioxygenase 1 (Homo sapiens, UniProt P14902). Description: Inhibition of recombinant human IDO1 expressed in Escherichia coli […] preincubated for 15 mins followed by substrate addition and measured after 60 mins.
The target of experiment [9] is Tyrosine-protein phosphatase non-receptor type 6 (Homo sapiens, UniProt P29350). Put plainly: Inhibition of recombinant human SHP1 expressed in Escherichia coli […] preincubated for 15 mins followed by substrate addition and measured after 60 mins. In a few lines: as §2
Experiment [10] addresses T4, Tyrosine-protein phosphatase non-receptor type 11 (Homo sapiens) (UniProt Q06124).
T4 sequence (whole entry): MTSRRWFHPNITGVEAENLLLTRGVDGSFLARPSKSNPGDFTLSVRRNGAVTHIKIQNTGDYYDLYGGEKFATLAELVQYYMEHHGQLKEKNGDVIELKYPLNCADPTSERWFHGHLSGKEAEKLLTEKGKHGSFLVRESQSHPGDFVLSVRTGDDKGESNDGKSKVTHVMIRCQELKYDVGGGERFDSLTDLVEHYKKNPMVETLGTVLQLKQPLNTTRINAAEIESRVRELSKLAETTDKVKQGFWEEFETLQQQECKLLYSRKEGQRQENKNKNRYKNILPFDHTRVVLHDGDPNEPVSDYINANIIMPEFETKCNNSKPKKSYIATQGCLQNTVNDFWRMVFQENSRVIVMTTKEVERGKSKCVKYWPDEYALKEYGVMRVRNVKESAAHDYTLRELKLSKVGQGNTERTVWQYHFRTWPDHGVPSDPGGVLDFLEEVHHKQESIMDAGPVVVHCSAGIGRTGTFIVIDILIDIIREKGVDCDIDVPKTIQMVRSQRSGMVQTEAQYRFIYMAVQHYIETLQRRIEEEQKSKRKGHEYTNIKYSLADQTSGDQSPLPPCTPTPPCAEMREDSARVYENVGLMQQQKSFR
Description: Inhibition of recombinant human SHP2 expressed in Escherichia coli […] preincubated for 15 mins followed by substrate addition and measured after 60 mins. In a few lines:
as §2

Experiment [11] relates to Colletotrichum gloeosporioides. Put plainly: Antifungal activity against Colletotrichum gloeosporioides HNM 1003 assessed as growth inhibition at 0.6 mM measured after 48 hrs by microbroth dilution method. Format: functional. To be noted: HNM 1003, 48 h, read-out: GI. The method in brief:
as §1

For experiment [12], the target named is T5, Tyrosine-protein phosphatase non-receptor type 2 (Homo sapiens) (UniProt P17706).
T5 sequence (whole entry): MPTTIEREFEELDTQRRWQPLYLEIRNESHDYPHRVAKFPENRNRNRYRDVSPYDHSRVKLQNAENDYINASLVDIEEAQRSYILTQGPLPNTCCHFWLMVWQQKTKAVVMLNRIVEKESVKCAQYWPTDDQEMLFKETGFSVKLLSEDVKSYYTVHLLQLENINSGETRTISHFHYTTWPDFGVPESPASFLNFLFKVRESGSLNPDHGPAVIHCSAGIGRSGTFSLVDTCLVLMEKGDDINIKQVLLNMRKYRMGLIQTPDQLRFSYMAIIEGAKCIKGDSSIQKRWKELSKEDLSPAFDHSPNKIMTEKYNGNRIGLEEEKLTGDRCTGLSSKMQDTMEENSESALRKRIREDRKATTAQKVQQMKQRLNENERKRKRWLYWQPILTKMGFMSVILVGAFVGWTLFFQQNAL
Description: Inhibition of recombinant human TCPTP expressed in Escherichia coli […] preincubated for 15 mins followed by substrate addition and measured after 60 mins. In a few lines:
as §2

The source made the active and inactive calls. The rule behind the calls is not given here.

Sequence of Tyrosine-protein phosphatase non-receptor type 6 (P29350 whole entry): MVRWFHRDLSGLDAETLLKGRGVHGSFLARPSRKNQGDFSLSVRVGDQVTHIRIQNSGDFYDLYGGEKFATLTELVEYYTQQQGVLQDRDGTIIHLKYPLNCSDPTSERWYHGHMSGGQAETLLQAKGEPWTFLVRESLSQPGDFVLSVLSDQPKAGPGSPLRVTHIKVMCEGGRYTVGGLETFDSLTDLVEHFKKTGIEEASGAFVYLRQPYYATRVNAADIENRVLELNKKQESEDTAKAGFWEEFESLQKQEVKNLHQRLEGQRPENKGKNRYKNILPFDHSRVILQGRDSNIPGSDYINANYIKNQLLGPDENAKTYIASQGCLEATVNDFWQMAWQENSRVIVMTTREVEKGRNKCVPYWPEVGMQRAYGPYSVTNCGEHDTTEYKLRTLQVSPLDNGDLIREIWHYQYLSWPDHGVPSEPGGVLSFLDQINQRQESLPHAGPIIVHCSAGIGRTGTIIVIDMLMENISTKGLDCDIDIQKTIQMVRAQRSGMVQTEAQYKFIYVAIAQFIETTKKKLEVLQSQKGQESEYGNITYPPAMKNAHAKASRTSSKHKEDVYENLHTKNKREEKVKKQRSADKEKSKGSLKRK
Sequence of Indoleamine 2,3-dioxygenase 1 (P14902 whole entry, looked up): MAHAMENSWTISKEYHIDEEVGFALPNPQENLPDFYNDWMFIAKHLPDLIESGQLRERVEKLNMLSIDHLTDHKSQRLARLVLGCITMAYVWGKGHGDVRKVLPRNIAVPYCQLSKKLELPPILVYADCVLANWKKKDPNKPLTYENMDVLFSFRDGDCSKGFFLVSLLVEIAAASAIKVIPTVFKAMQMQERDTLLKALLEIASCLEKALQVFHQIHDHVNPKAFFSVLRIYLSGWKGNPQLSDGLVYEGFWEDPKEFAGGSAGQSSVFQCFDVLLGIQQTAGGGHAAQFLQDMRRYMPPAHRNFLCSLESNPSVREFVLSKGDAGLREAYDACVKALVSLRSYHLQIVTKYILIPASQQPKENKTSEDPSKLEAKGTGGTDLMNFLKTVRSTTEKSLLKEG

The EC50 is the concentration needed to bring the measured effect to its halfway point. For the compound `C[C@@H]1C(=O)N[C@@](O)(Cc2ccccc2)c2nc3c(O)cccc3c(=O)n21`, the inhibition of growth at 600 µM in experiment [1], in experiment [2], in experiment [4] and in experiment [11] was under 50% each time. Further, the inhibition entry in experiment [3], in [5], in experiment [7], in experiment [8], in [9] and in experiment [10] was “inactive” in each case. Besides, in experiment [12], the inhibition result was “inactive”. Besides, the EC50 in experiment [6] was found to be 1.7 µM.

As for `CO[C@]1(Cc2ccccc2)NC(=O)[C@@H](C)n2c1nc1c(O)cccc1c2=O`, the inhibition of growth at 600 µM in [1], in [2], in experiment [4] and in [11] was under 50% each time. Besides, the inhibition result in [3], in [5], in experiment [7], in [8], in experiment [9] and in [10] was “inactive” throughout. Further, the inhibition result in experiment [12] is “inactive”. Moreover, the EC50 in experiment [6] was 5.1 µM.

For the compound `C[C@@H]1C(=O)N[C@@](O)(Cc2ccccc2)c2nc3c(c(=O)n21)C=CC=CO3`, the inhibition of growth at 600 µM in [1], in experiment [2], in experiment [4] and in [11] was under 50% in each case. In addition, the inhibition entry in experiment [3], in experiment [5], in experiment [7], in experiment [8], in experiment [9] and in experiment [10] was “inactive” throughout. The inhibition entry in experiment [12] is “inactive”. Further, in experiment [6], the EC50 turned out to be 16 µM.

With `C[C@@H]1C(=O)N[C@](O)(Cc2ccccc2)c2nc3c(O)cccc3c(=O)n21`, the inhibition of growth at 600 µM in [1], in experiment [2], in experiment [4] and in experiment [11] was under 50% in each case. For the same compound, the inhibition entry in experiment [3], in experiment [5], in [7], in experiment [8], in [9] and in experiment [10] was “inactive” in each case. Also, in [12], the inhibition entry was “inactive”. In addition, the EC50 in [6] is 5.3 µM.

Regarding `C[C@@H]1C(=O)N/C(=C\c2ccccc2)c2nc3c(c(=O)n21)C=CC=CO3`, the inhibition of growth at 600 µM in experiment [1], in experiment [2], in experiment [4] and in [11] was under 50% each time. For the same compound, the inhibition result in experiment [3], in experiment [5], in experiment [7], in experiment [8], in experiment [9] and in experiment [10] was “inactive” throughout. The inhibition entry in experiment [12] is “inactive”. In experiment [6], the EC50 was determined as 50 µM.

For the compound `CO[C@@]1(Cc2ccccc2)NC(=O)[C@@H](C)n2c1nc1c(c2=O)C=CC=CO1`, the inhibition of growth at 600 µM in experiment [1], in [2], in experiment [4] and in experiment [11] was under 50% each time. The inhibition entry in experiment [3], in [5], in experiment [7], in experiment [8], in [9] and in experiment [10] was “inactive” each time. Besides, the inhibition entry in [12] was “inactive”. Also, in [6], the EC50 was 15 µM.

In the case of `CO[C@]1(Cc2ccccc2)NC(=O)[C@@H](C)n2c1nc1c(c2=O)C=CC=CO1`, the inhibition of growth at 600 µM in experiment [1], in experiment [2], in experiment [4] and in [11] was under 50% throughout. In addition, the inhibition entry in experiment [3], in [5], in [7], in experiment [8], in experiment [9] and in [10] was “inactive” throughout. In [12], the inhibition entry is “inactive”. Further, the EC50 in experiment [6] was determined as 15 µM.
